Laboratory results as given in ChEMBL document CHEMBL1127808, “Structure-distribution relationships for metal-labeled myocardial imaging agents: comparison of a series of cationic gallium (III) complexes with hexadentate bis(salicylaldimine) ligands” (J Med Chem, 1994).

Assays:
Format in all cases: functional
Rattus norvegicus [1] = assay: Retention of tracer Gallium in blood of rats after intravenous administration and Gallium-67 Bis(salicylaldimine) after 120 min
How it was run: (§1)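 Male Sprague-Dawley rats under ether anesthesia received a femoral vein bolus of no-carrier-added 67Ga complex (1–3 μCi, 0.1–0.2 mL; 5% ethanol in 0.16 M NaCl with 5–10% propylene glycol, filtered 0.2 μm). Injected dose was found by weighing the syringe. Rats were decapitated at 1 or 120 min. Organs were blotted, weighed and gamma counted against an injectate standard, giving percent injected dose per organ. Blood was taken as 7% of body mass. Mean ± SD, n = 3–4.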

Rattus norvegicus [2] = assay: Retention of tracer Gallium in blood of rats after intravenous administration and Gallium-67 Bis(salicylaldimine) after 1 min; how it was run: as §1
Rattus norvegicus [3] = assay: Retention of tracer Gallium in heart of rats after intravenous administration and Gallium-67 Bis(salicylaldimine) after 120 min; how it was run: as §1
Rattus norvegicus [4] = assay: Retention of tracer Gallium in heart of rats after intravenous administration and Gallium-67 Bis(salicylaldimine) after 1 min; how it was run: as §1
Rattus norvegicus [5] = assay: Retention of tracer Gallium in kidney of rats after intravenous administration and Gallium-67 Bis(salicylaldimine) after 120 min was determined; how it was run: as §1
Rattus norvegicus [6] = assay: Retention of tracer Gallium in kidney of rats after intravenous administration and Gallium-67 Bis(salicylaldimine) after 1 min was determined; how it was run: as §1
Rattus norvegicus [7] = assay: Retention of tracer Gallium in liver of rats after intravenous administration and Gallium-67 Bis(salicylaldimine) after 1 min; how it was run: as §1
Rattus norvegicus [8] = assay: Retention of tracer Gallium in lung of rats after intravenous administration and Gallium-67 Bis(salicylaldimine) after 120 min; how it was run: as §1
Rattus norvegicus [9] = assay: Retention of tracer Gallium in liver of rats after intravenous administration and Gallium-67 Bis(salicylaldimine) after 120 min; how it was run: as §1
Rattus norvegicus [10] = assay: Retention of tracer Gallium in lung of rats after intravenous administration and Gallium-67 Bis(salicylaldimine) after 1 min; how it was run: as §1
[11] = Ratio of retention of tracer Gallium in Heart to blood was determined after intravenous administration to rats after 120 min
How it was run: (§2)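 Heart-to-liver and heart-to-blood ratios were calculated from percent injected dose per gram of tissue. No-carrier-added 67Ga complex (1–3 μCi, 0.1–0.2 mL) in 5% ethanol/saline with 5–10% propylene glycol, radiochemical purity >98%, was given as a femoral vein bolus to male Sprague-Dawley rats under ether anesthesia. Rats were decapitated at 1, 15 or 120 min and tissues gamma counted. Mean ± SD, n = 3–4.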

[12] = Ratio of retention of tracer Gallium in Heart to Liver was determined after intravenous administration to rats after 120 min; how it was run: as §2
[13] = Ratio of retention of tracer Gallium in Heart to Liver was determined after intravenous administration to rats after 1 min; how it was run: as §2
[14] = Ratio of retention of tracer Gallium in Heart to blood was determined after intravenous administration to rats after 1 min; how it was run: as §2
Rattus norvegicus [15] = assay: Retention of tracer Gallium in kidney of rats after intravenous administration and Gallium-67 Bis(salicylaldimine) after 1 min; how it was run: as §1
[16] = Ratio of retention of tracer Gallium in Heart to Liver was determined after intravenous administration to rats after 15 min; how it was run: as §2
[17] = Ratio of retention of tracer Gallium in Heart to blood was determined after intravenous administration to rats after 15 min; how it was run: as §2
Rattus norvegicus [18] = assay: Retention of tracer Gallium in kidney of rats after intravenous administration and Gallium-67 Bis(salicylaldimine) after 120 min; how it was run: as §1

Molecule COc1cc(O)c(/C=N/CCCNCCNCCC/N=C/c2cc(C)c(OC)cc2O)cc1C has an Injected dose (Rattus norvegicus [1]) of 0.61%, an Injected dose (Rattus norvegicus [2]) of 7.79% and an Injected dose (Rattus norvegicus [3]) of 0.89%. The Injected dose (Rattus norvegicus [4]) was 0.88%, the Injected dose (Rattus norvegicus [5]) was 2.74% and the Injected dose (Rattus norvegicus [6]) was 5.14%. The Injected dose (Rattus norvegicus [7]) was 39.5%, the Injected dose (Rattus norvegicus [8]) was 0.42% and the Injected dose (Rattus norvegicus [9]) was 5.3%. It also gave an Injected dose (Rattus norvegicus [10]) of 0.79%, a Ratio [11] of 30 and a Ratio [12] of 1.92. It also gave a Ratio [13] of 0.14 and a Ratio [14] of 2.1.

CCN(CC)c1ccc(/C=N/CCCNCCNCCC/N=C/c2ccc(N(CC)CC)cc2O)c(O)c1 gave an Injected dose (Rattus norvegicus [1]) of 1.27%, an Injected dose (Rattus norvegicus [2]) of 11.1% and an Injected dose (Rattus norvegicus [3]) of 0.65%. It also gave an Injected dose (Rattus norvegicus [4]) of 0.69%, an Injected dose (Rattus norvegicus [15]) of 6.33% and an Injected dose (Rattus norvegicus [7]) of 38.1%. It also gave an Injected dose (Rattus norvegicus [8]) of 0.67%, an Injected dose (Rattus norvegicus [9]) of 9.7% and an Injected dose (Rattus norvegicus [10]) of 1.26%. The Ratio [11] was 9.2, the Ratio [12] was 0.86 and the Ratio [16] was 0.28. For the same molecule, the Ratio [13] was 0.24, the Ratio [17] was 4.5 and the Ratio [14] was 1.22. It also gave an Injected dose (Rattus norvegicus [18]) of 4.67%.

With CCOc1cc(C)c(/C=N/CCCNCCNCCC/N=C/c2c(C)cc(OCC)cc2O)c(O)c1 the Injected dose (Rattus norvegicus [1]) was 0.42%, the Injected dose (Rattus norvegicus [2]) was 7.73% and the Injected dose (Rattus norvegicus [3]) was 0.87%. For the same molecule, the Injected dose (Rattus norvegicus [4]) was 0.91%, the Injected dose (Rattus norvegicus [15]) was 5.24% and the Injected dose (Rattus norvegicus [7]) was 29.5%. The Injected dose (Rattus norvegicus [8]) was 0.49%, the Injected dose (Rattus norvegicus [9]) was 3% and the Injected dose (Rattus norvegicus [10]) was 0.8%. The Ratio [11] was 40.5, the Ratio [12] was 2.7 and the Ratio [16] was 0.73. It also gave a Ratio [13] of 0.29, a Ratio [17] of 20.9 and a Ratio [14] of 2.2. The Injected dose (Rattus norvegicus [18]) was 2.42%.

Oc1ccccc1/C=N/CCCNCCNCCC/N=C/c1ccccc1O showed an Injected dose (Rattus norvegicus [1]) of 0.64%, an Injected dose (Rattus norvegicus [2]) of 4.21% and an Injected dose (Rattus norvegicus [3]) of 0.41%. For the same molecule, the Injected dose (Rattus norvegicus [4]) was 0.45%, the Injected dose (Rattus norvegicus [15]) was 9.84% and the Injected dose (Rattus norvegicus [7]) was 26.7%. The Injected dose (Rattus norvegicus [8]) was 0.28%, the Injected dose (Rattus norvegicus [9]) was 5.3% and the Injected dose (Rattus norvegicus [10]) was 1%. For the same molecule, the Ratio [11] was 12.2, the Ratio [12] was 0.9 and the Ratio [16] was 0.51. The Ratio [13] was 0.2, the Ratio [17] was 8.3 and the Ratio [14] was 2.15. The Injected dose (Rattus norvegicus [18]) was 1.4%.

Molecule CCN(CC)c1ccc(/C=N\CC(C)(C)CNCCNCC(C)(C)C/N=C/c2ccc(N(CC)CC)cc2O)c(O)c1 has an Injected dose (Rattus norvegicus [1]) of 1.06%, an Injected dose (Rattus norvegicus [2]) of 30.6% and an Injected dose (Rattus norvegicus [3]) of 0.4%. It also gave an Injected dose (Rattus norvegicus [4]) of 0.66%, an Injected dose (Rattus norvegicus [15]) of 4.25% and an Injected dose (Rattus norvegicus [7]) of 47%. The Injected dose (Rattus norvegicus [8]) was 1.31%, the Injected dose (Rattus norvegicus [9]) was 11.1% and the Injected dose (Rattus norvegicus [10]) was 5.3%. For the same molecule, the Ratio [11] was 8.1, the Ratio [12] was 0.5 and the Ratio [16] was 0.13. For the same molecule, the Ratio [13] was 0.17, the Ratio [17] was 1.9 and the Ratio [14] was 0.45. It also gave an Injected dose (Rattus norvegicus [18]) of 5.17%.

In the case of COc1ccc(/C=N/CCCNCCNCCC/N=C/c2ccc(OC)cc2O)c(O)c1, the Injected dose (Rattus norvegicus [1]) is reported as 0.42%, the Injected dose (Rattus norvegicus [2]) is reported as 4.44% and the Injected dose (Rattus norvegicus [3]) is reported as 0.65%. The Injected dose (Rattus norvegicus [4]) was 0.67%, the Injected dose (Rattus norvegicus [15]) was 8.42% and the Injected dose (Rattus norvegicus [7]) was 25.2%. The Injected dose (Rattus norvegicus [8]) was 0.38%, the Injected dose (Rattus norvegicus [9]) was 5.1% and the Injected dose (Rattus norvegicus [10]) was 1.05%. It also gave a Ratio [11] of 30.6, a Ratio [12] of 1.6 and a Ratio [16] of 0.62. The Ratio [13] was 0.32, the Ratio [17] was 17.6 and the Ratio [14] was 2.99. The Injected dose (Rattus norvegicus [18]) was 1.69%.

CC(C)c1ccc(O)c(/C=N/CCCNCCNCCC/N=C/c2cc(C(C)C)ccc2O)c1 showed an Injected dose (Rattus norvegicus [1]) of 1.21%, an Injected dose (Rattus norvegicus [2]) of 23.4% and an Injected dose (Rattus norvegicus [3]) of 0.55%. The Injected dose (Rattus norvegicus [4]) was 0.67%, the Injected dose (Rattus norvegicus [15]) was 6.02% and the Injected dose (Rattus norvegicus [7]) was 49.2%. For the same molecule, the Injected dose (Rattus norvegicus [8]) was 0.36%, the Injected dose (Rattus norvegicus [9]) was 8.5% and the Injected dose (Rattus norvegicus [10]) was 1.06%. It also gave a Ratio [11] of 8.6, a Ratio [12] of 0.75 and a Ratio [13] of 0.16. For the same molecule, the Ratio [14] was 0.54 and the Injected dose (Rattus norvegicus [18]) was 3.95%.

In the case of COc1cc(C)c(/C=N/CCCNCCNCCC/N=C/c2c(C)cc(OC)cc2O)c(O)c1, the Injected dose (Rattus norvegicus [1]) is reported as 0.43%, the Injected dose (Rattus norvegicus [2]) is reported as 5.94% and the Injected dose (Rattus norvegicus [3]) is reported as 1.03%. It also gave an Injected dose (Rattus norvegicus [4]) of 1.08%, an Injected dose (Rattus norvegicus [15]) of 5.39% and an Injected dose (Rattus norvegicus [7]) of 28.8%. It also gave an Injected dose (Rattus norvegicus [8]) of 0.55%, an Injected dose (Rattus norvegicus [9]) of 3.4% and an Injected dose (Rattus norvegicus [10]) of 0.88%. The Ratio [11] was 45.1, the Ratio [12] was 3.6 and the Ratio [13] was 0.45. For the same molecule, the Ratio [14] was 3.4 and the Injected dose (Rattus norvegicus [18]) was 1.94%.

Molecule COc1cc(O)c(/C=N\CC(C)(C)CNCCNCC(C)(C)C/N=C/c2c(O)cc(OC)cc2OC)c(OC)c1 has an Injected dose (Rattus norvegicus [1]) of 0.45%, an Injected dose (Rattus norvegicus [2]) of 18.8% and an Injected dose (Rattus norvegicus [3]) of 1.01%. For the same molecule, the Injected dose (Rattus norvegicus [4]) was 1.03%, the Injected dose (Rattus norvegicus [15]) was 8.33% and the Injected dose (Rattus norvegicus [7]) was 50.6%. It also gave an Injected dose (Rattus norvegicus [8]) of 0.64%, an Injected dose (Rattus norvegicus [9]) of 3.9% and an Injected dose (Rattus norvegicus [10]) of 1.63%. It also gave a Ratio [11] of 44.5, a Ratio [12] of 3.24 and a Ratio [16] of 0.32. For the same molecule, the Ratio [13] was 0.23, the Ratio [17] was 9.6 and the Ratio [14] was 1.1. The Injected dose (Rattus norvegicus [18]) was 5.4%.

Work on COc1cc(O)c(/C=N/CCCNCCNCCC/N=C/c2c(O)cc(OC)cc2OC)c(OC)c1 yielded an Injected dose (Rattus norvegicus [1]) of 0.33%, an Injected dose (Rattus norvegicus [2]) of 8.49% and an Injected dose (Rattus norvegicus [3]) of 0.86%. The Injected dose (Rattus norvegicus [4]) was 1.04%, the Injected dose (Rattus norvegicus [15]) was 5.26% and the Injected dose (Rattus norvegicus [7]) was 43%. It also gave an Injected dose (Rattus norvegicus [8]) of 0.52%, an Injected dose (Rattus norvegicus [9]) of 3.1% and an Injected dose (Rattus norvegicus [10]) of 0.92%. For the same molecule, the Ratio [11] was 45.6, the Ratio [12] was 4.1 and the Ratio [16] was 0.56. It also gave a Ratio [13] of 0.32, a Ratio [17] of 18.1 and a Ratio [14] of 2.3. It also gave an Injected dose (Rattus norvegicus [18]) of 2.17%.

With COc1ccc(O)c(/C=N/CCCNCCNCCC/N=C/c2cc(OC)ccc2O)c1 the Injected dose (Rattus norvegicus [1]) was 1.11%, the Injected dose (Rattus norvegicus [2]) was 7.55% and the Injected dose (Rattus norvegicus [3]) was 0.23%. It also gave an Injected dose (Rattus norvegicus [4]) of 0.34%, an Injected dose (Rattus norvegicus [15]) of 7.64% and an Injected dose (Rattus norvegicus [7]) of 26.5%. The Injected dose (Rattus norvegicus [8]) was 0.18%, the Injected dose (Rattus norvegicus [9]) was 6.8% and the Injected dose (Rattus norvegicus [10]) was 0.79%. It also gave a Ratio [11] of 4.3, a Ratio [12] of 0.42 and a Ratio [16] of 0.19. The Ratio [13] was 0.15, the Ratio [17] was 2.6 and the Ratio [14] was 0.89. For the same molecule, the Injected dose (Rattus norvegicus [18]) was 1.19%.
